# In ChEMBL document CHEMBL5678814, “Novel Mps1 Kinase Inhibitors with Potent Antitumor Activity” (Mol Cancer Ther, 2016):
# pIC50: −log10 of the molar value. Active and inactive are the calls of the source. The calls are words filed in the database; no cut-off is given here.
# Columns and labels:
# A2780cis [1] = assay: Antitumor activity against human A2780cis cells implanted female athymic NMRI mouse model assessed as induction in KNL1 at Thr-875 phosphorylation at 24 mg/kg,iv administered once for 1 day by immunohistochemical staining; format: functional, organism-based
# Summary of the method: (§1)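 A2780cis tumors (2×10^6 cells in 100% Matrigel, s.c.) in female NMRI nude mice. Paclitaxel i.v. once at 24 mg/kg on day 1, started at ~52–60 mm2 tumor area. Tumors harvested 36 h after first treatment. Paraffin sections stained with rabbit anti-pThr875 KNL1 or anti-CASC5 (total KNL1), both 1:400. Positive pixels above background scored in three fields per slide.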
# A2780cis [2] = assay: Antitumor activity against human A2780cis cells implanted female athymic NMRI mouse model assessed as change in KNL1 total level at 24 mg/kg,iv administered for 1 day by immunohistochemical staining; format: functional, organism-based; summary of the method: as §1
# A2780cis [3] = assay: Antitumor activity against human A2780cis cells xenografted in female athymic NMRI mouse assessed as increase in apoptosis at 24 mg/kg,iv administered once for 1 day and measured after 8 hrs by H&E staining
# A2780cis [4] = assay: Antitumor activity against human A2780cis cells xenografted in female athymic NMRI mouse assessed as induction in atypical mitoses at 24 mg/kg,iv administered once for 1 day and measured after 8 hrs by H&E staining
# LU387 = assay: Antitumor activity against human LU387 cells xenografted female athymic NMRI mouse model assessed as reduction in tumor size at 20 mg/kg,iv administered twice daily intermittent for 1 days on/6 days off; format: functional, organism-based; settings: time 7.0 day, in the assay text read “once daily” for “twice daily”
# Summary of the method: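 LU387 patient-derived tumor fragments (4–5 mm) transplanted s.c. into the flank of nude mice. Treatment started at ~40 mm2. Paclitaxel i.v. at 20 mg/kg once weekly (1 on/6 off). Tumor area (longest diameter × perpendicular) measured by caliper two to three times weekly. T/C computed from end-of-study tumor areas; 8–10 mice/group.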
# A2780cis [5] = assay: Antitumor activity against human A2780cis cells xenografted in female athymic NMRI mouse assessed as increase in necrosis at 24 mg/kg,iv administered once for 1 day and measured after 8 hrs by H&E staining
# [6] = Clearance in male Wistar rat blood at 0.5 mg/kg, iv measured after 24 hrs by LC/-MS/MS analysis; format: ADME, organism-based
# [7] = Toxicity in human A2780cis cells xenografted female athymic NMRI mouse model assessed as change in body weight at 5 mg/kg, po administered twice daily intermittent for 2 days on/5 days off; format: organism-based; settings: in vivo, 168 h, time 7 day
# Summary of the method: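 A2780cis cells (2×10^6 in 100% Matrigel) implanted s.c. in athymic mice. Treatment started at ~30 mm2. Oral dosing twice daily, 2 days on/5 days off, with PEG 400/ethanol/Solutol vehicle controls. Dose based on individual body weight. Body weight monitored two to three times weekly as toxicity measure; >20% loss deemed toxic.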
# [8] = Half life in female CD1 mouse plasma at 1 mg/kg, iv measured after 24 hrs by LC/-MS/MS analysis; format: ADME, organism-based
# Summary of the method: (§2)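 Female CD1 mice received a single iv bolus of 1.0 mg/kg in 50% PEG 400, 10% ethanol and 40% water. Plasma was sampled at 2, 5, 15, 30 and 45 min and at 1, 2, 4, 6, 8 and 24 h, precipitated with ice-cold acetonitrile (1:5), and supernatants were quantified by LC/MS-MS. Parameters were estimated from plasma concentration data, with AUC by the log-linear trapezoidal rule.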
# [9] = Antitumor activity against human A2780cis cells implanted female athymic NMRI mouse model assessed as reduction in KNL1 at Thr-875 phosphorylation at 2 mg/kg,po administered for 2 days by immunohistochemical staining relative to control; format: functional; parameters: scale not given: the % may be the effect or the level left; settings: time 2 day
# NCI-H1299 = assay: Synergistic antitumor activity against human NCI-H1299 cells xenografted female athymic NMRI mouse model assessed as MTD at 3 mg/kg,po administered twice daily intermittent for 2 days on/5 days off in the presence of paclitaxel relative to control; format: functional; settings: time 7 day
# [10] = Volume of distribution at steady state in male Wistar rat plasma at 0.5 mg/kg, iv measured after 24 hrs by LC/-MS/MS analysis; format: ADME, organism-based; settings: read-out: Vdss
# [11] = Cmax in female NMRI mouse plasma at 1 mg/kg, po measured after 24 hrs by LC/-MS/MS analysis
# Caov-3 cell line = assay: Antiproliferative activity against human Caov-3 cell line assessed as cell growth inhibition incubated for 96 hrs by crystal violet staining; settings: Caov-3, 96 h
# [12] = Cmax in male Wistar rat plasma at 0.5 mg/kg, po measured after 24 hrs by LC/-MS/MS analysis; format: ADME, organism-based
# Summary of the method: (§3)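 Male Wistar rats given 0.5 mg/kg orally. Plasma collected from 8 min to 24 h, precipitated with ice-cold acetonitrile (1:5), and analysed by LC/MS-MS. Cmax and Tmax read directly from concentration–time profiles.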
# [13] = Clearance in female CD1 mouse blood at 1 mg/kg, iv measured after 24 hrs by LC/-MS/MS analysis; format: ADME, organism-based
# Summary of the method: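 Single dose to female mice, i.v. as bolus (1.0 mg/kg) or oral (1 mg/kg), in 50% PEG 400/10% ethanol/40% water. Plasma sampled up to 24 h: 2 min–24 h after i.v., 8 min–24 h after p.o. Samples precipitated with ice-cold acetonitrile (1:5) and analysed by LC/MS-MS. AUC by log-linear trapezoidal rule; Cmax and Tmax read directly from the profiles.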
# [14] = Tmax in female NMRI mouse plasma at 1 mg/kg, po measured after 24 hrs by LC/-MS/MS analysis
# [15] = Volume of distribution at steady state in female CD1 mouse plasma at 1 mg/kg, iv measured after 24 hrs by LC/-MS/MS analysis; format: ADME, organism-based; settings: read-out: Vdss; summary of the method: as §2
# [16] = Antitumor activity against human A2780cis cells xenografted female athymic NMRI mouse model assessed as T/C ratio at 5 mg/kg, po administered twice daily intermittent for 2 days on/5 days off; format: functional; settings: time 7 day
# [17] = tested on: KATO III stomach cancer cell line; assay: Antiproliferative activity against human KATO III stomach cancer cell line assessed as cell growth inhibition incubated for 96 hrs by MTS assay; format: functional, cell-based
# SUM149PT = assay: Synergistic antitumor activity against human SUM149 cells xenografted female athymic NMRI mouse model assessed as MTD at 1.5 mg/kg,po administered twice daily intermittent for 2 days on/5 days off measured after 48 days treatment in the presence of paclitaxel relative to control; settings: time 48 day
# [18] = Oral bioavailability in male Wistar rat plasma at 0.5 mg/kg measured after 24 hrs by LC/-MS/MS analysis; format: ADME, organism-based
# [19] = Synergistic toxicity in human NCI-H1299 cells xenografted female athymic NMRI mouse model assessed as body weight loss at 3 mg/kg,po administered twice daily intermittent for 2 days on/5 days off in the presence of paclitaxel relative to control; format: organism-based; settings: in vivo, 168 h, time 7 day
# Summary of the method: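 NCI-H1299 cells (3×10^6 in 100% Matrigel) implanted s.c. in the inguinal region of athymic mice. Treatment started on day 8 at ~30 mm2. Mps1 inhibitor given p.o. 3 mg/kg twice daily, 2 days on/5 off. Paclitaxel i.v. 20 mg/kg once weekly, given within 1 h of the inhibitor on the same day. Body weight tracked two to three times weekly; >20% loss deemed toxic.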
# [20] = Tmax in male Wistar rat plasma at 0.5 mg/kg, po measured after 24 hrs by LC/-MS/MS analysis; format: ADME, organism-based; summary of the method: as §3
# [21] = Oral bioavailability in female NMRI mouse plasma at 1 mg/kg measured after 24 hrs by LC/-MS/MS analysis
# [22] = Antitumor activity against human A2780cis cells implanted female athymic NMRI mouse model assessed as reduction in KNL1 at Thr-875 phosphorylation at 4 mg/kg,po administered for 2 days by immunohistochemical staining relative to control; format: functional; parameters: scale not given: the % may be the effect or the level left; settings: time 2 day
# LXF-289 cell line = assay: Antiproliferative activity against human LXF-289 cell line assessed as cell growth inhibition incubated for 96 hrs by crystal violet staining; settings: LXF-289, 96 h
# [23] = Half life in male Wistar rat plasma at 0.5 mg/kg, iv measured after 24 hrs by LC/-MS/MS analysis; format: ADME, organism-based
smiles,measurement,setting,value
CC(=O)O[C@H]1C(=O)[C@@]2(C)[C@H]([C@H](OC(=O)c3ccccc3)[C@]3(O)C[C@H](OC(=O)[C@H](O)[C@@H](NC(=O)c4ccccc4)c4ccccc4)C(C)=C1C3(C)C)[C@]1(OC(C)=O)CO[C@@H]1C[C@@H]2O,Activity,A2780cis [1],Active
same,Activity,A2780cis [2],Active
same,Activity,A2780cis [3],Active
same,Activity,A2780cis [4],Active
same,Activity,LU387,Active
same,Activity,A2780cis [5],Active
COc1ccc(Oc2cc(NCCC(F)(F)F)c3ncc(-c4ccc(C(=O)NC5CC5)c(C)c4)n3n2)c(F)c1F [BAY-1217389],clearance,[6],9 mL/min/kg
same,Activity,[7],Non-Toxic
same,half-life,[8],4.1 h
same,Activity,[9],60%
same,MED,NCI-H1299,60%
same,Vd,[10],2.2 L/kg
same,Cmax,[11],74 ng/mL
same,pIC50,Caov-3 cell line,7.44
same,Cmax,[12],177 ng/mL
same,clearance,[13],13.7 mL/min/kg
same,Tmax,[14],7 h
same,Vd,[15],2.7 L/kg
same,T/C,[16],0.53
same,pIC50,[17],< 6.52
same,MED,SUM149PT,30%
same,bioavailability,[18],73%
same,Activity,[19],> 10%
same,Tmax,[20],1.5 h
same,bioavailability,[21],37%
same,Activity,[22],80%
same,pIC50,LXF-289 cell line,8.48
same,half-life,[23],7.8 h
